pIC50: −log10 of the molar value. Blank lines part the entries; values can stand above or below the compound they belong to.
What was measured:
Dipeptidyl peptidase 8 = Dipeptidyl peptidase 8 (Homo sapiens, UniProt Q6V1X1); experiment: Inhibition of DPP8 (unknown origin)
[1] = Octanol/water partition coefficient, logD of compound at 74 kBq incubated for 2 mins by gamma counter method; assay type: physicochemical
Method in brief: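 Octanol and PBS phases were mixed and vortexed for 2 min, then centrifuged at 3,000 rpm for 10 min. Aliquots of 0.5 mL from each phase were γ-counted and corrected for mass and density. LogD was taken as log10 of the octanol/PBS radioactivity ratio.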

[2] = Stability in PBS assessed as compound remaining at 185 kBq measured upto 60 mins by radio-HPLC analysis; assay type: physicochemical; details: read-out: Stability
Method in brief: (§1)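 Radiotracer was incubated at 37 °C for up to 60 min in PBS (0.01 M, pH 7.4) or in mouse plasma. Samples were deproteinized with an equal volume of cold ACN and centrifuged. The supernatant was analyzed by radio-HPLC with 30 s fractions γ-counted to give the intact fraction. Triplicates.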

[3] = Stability in CD1 mouse plasma assessed as compound remaining at 185 kBq measured upto 60 mins by radio-HPLC analysis; assay type: ADME, cell-free; details: read-out: Stability; method in brief: as §1
[4] = Stability in PBS assessed as drug degradation at 185 kBq measured upto 60 mins by radio-HPLC analysis; assay type: physicochemical; details: buffer, 1 h; method in brief: as §1
[5] = Stability in CD1 mouse plasma assessed as drug degradation at 185 kBq measured upto 60 mins by radio-HPLC analysis; assay type: ADME, cell-free; details: 1 h; method in brief: as §1
[6] = Stability in female nude mouse harboring null mutation of CD1 antigen complex assessed as drug degradation at 5.1 to 7.4 MBq, iv measured at 60 mins by radio-HPLC analysis; assay type: ADME, organism-based; details: 1 h, dose 5.1-7.4 MBq
Method in brief: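 Female CD1 nude mice received 5.1–7.4 MBq i.v. EDTA blood collected at 15, 30 and 60 min p.i. (n=3 per time point) was centrifuged to plasma, deproteinized with cold ACN and centrifuged. The supernatant was analyzed by radio-HPLC with 30 s fractions γ-counted to give the percent intact tracer.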

[7] = Drug uptake in liver of female nude mouse harboring null mutation of CD1 antigen complex at 5.1 to 7.4 MBq, iv measured after 15 to 60 mins by gamma counter analysis; assay type: ADME, organism-based; details: in vivo, dose lower 5.1 MBq, time lower 15 min, dose upper 7.4 MBq, time upper 60 min
Method in brief: (§2)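 Female CD1 nude mice, 6–8 weeks old (20–25 g), received the radiotracer through the lateral tail vein. At 15, 30 and 60 min p.i. (n = 3 per time point) blood was drawn by cardiac puncture and the animals were euthanized. Organs were excised, weighed and γ-counted. Uptake is expressed as %ID/g.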

[8] = Drug uptake in intestine of female nude mouse harboring null mutation of CD1 antigen complex at 5.1 to 7.4 MBq, iv measured after 15 to 60 mins by gamma counter analysis; assay type: ADME, organism-based; details: in vivo, dose lower 5.1 MBq, time lower 15 min, dose upper 7.4 MBq, time upper 60 min; method in brief: as §2
[9] = Drug uptake in kidney of female nude mouse harboring null mutation of CD1 antigen complex assessed as increase in renal excretion at 5.1 to 7.4 MBq, iv measured after 15 to 60 mins by gamma counter analysis; assay type: ADME, organism-based; details: in vivo, dose lower 5.1 MBq, time lower 15 min, dose upper 7.4 MBq, time upper 60 min; method in brief: as §2
[10] = Drug uptake in urinary bladder of female nude mouse harboring null mutation of CD1 antigen complex assessed as increase in renal excretion at 5.1 to 7.4 MBq, iv measured after 15 to 60 mins by gamma counter analysis; assay type: ADME, organism-based; details: in vivo, dose lower 5.1 MBq, time lower 15 min, dose upper 7.4 MBq, time upper 60 min; method in brief: as §2
[11] = Drug uptake in tumor of female nude mouse harboring null mutation of CD1 antigen complex xenografted with human U-87 MG cells at 5 to 7.4 MBq, iv measured at 60 mins by PET/CT analysis; assay type: ADME, organism-based, Neoplasm; details: in vivo, 1 h, dose 5-7.4 MBq
Method in brief: (§3)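 U-87MG xenografts (5×10^6 cells, subcutaneous flank) were grown in female CD1 nude mice to about 200 mm3. Dynamic whole-body PET over 60 min p.i. was followed by CT. Images were reconstructed with OSEM 3D and expressed as %ID/mL to give time-activity curves. For blocking, the FAP inhibitor (5 mg/kg) was given via the tail vein 30 min before the tracer; n=4.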

[12] = Drug uptake in tumor of female nude mouse harboring null mutation of CD1 antigen complex xenografted with human U-87 MG cells at 5 to 7.4 MBq, iv pretreated with (S)-N-(2-(2-cyano-4,4-difluoropyrrolidin-1-yl)-2-oxoethyl)quinoline-4-carboxamide for 30 mins followed by radioligand addition and measured measured after 60 mins by PET/CT analysis; assay type: ADME, organism-based, Neoplasm; details: in vivo, 1 h, dose 5-7.4 MBq; method in brief: as §3
[13] = Drug uptake in skull of female nude mouse harboring null mutation of CD1 antigen complex xenografted with human U-87 MG cells at 5 to 7.4 MBq, iv measured after 60 mins by gamma counter analysis; assay type: ADME, organism-based; details: in vivo, 1 h, dose 5-7.4 MBq
[14] = Ratio of drug level in tumor to muscle of female nude mouse harboring null mutation of CD1 antigen complex xenografted with human U-87 MG cells at 5 to 7.4 MBq, iv measured at 60 mins postinjection by gamma counter analysis; assay type: ADME, organism-based; details: in vivo, 1 h, dose 5-7.4 MBq
Method in brief: (§4)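 Subcutaneous U-87MG xenografts (5×10^6 cells in DPBS, hind flank) were grown in female CD1 nude mice to about 200 mm3. After tail-vein radiotracer injection and a 60 min dynamic PET scan, tissues were harvested at 60 min p.i. and γ-counted (%ID/g). Tumor-to-tissue ratios are means ± SD of individual ratios, n=4 per tracer.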

[15] = Ratio of drug level in tumor to blood of female nude mouse harboring null mutation of CD1 antigen complex xenografted with human U-87 MG cells at 5 to 7.4 MBq, iv measured at 60 mins postinjection by gamma counter analysis; assay type: ADME, organism-based; details: tumour, 1 h, dose 5-7.4 MBq; method in brief: as §4
[16] = Ratio of drug level in tumor to small intestine of female nude mouse harboring null mutation of CD1 antigen complex xenografted with human U-87 MG cells at 5 to 7.4 MBq, iv measured at 60 mins postinjection by gamma counter analysis; assay type: ADME, organism-based; details: in vivo, 1 h, dose 5-7.4 MBq; method in brief: as §4
[17] = Ratio of drug level in tumor to liver of female nude mouse harboring null mutation of CD1 antigen complex xenografted with human U-87 MG cells at 5 to 7.4 MBq, iv measured at 60 mins postinjection by gamma counter analysis; assay type: ADME, organism-based; details: in vivo, 1 h, dose 5-7.4 MBq; method in brief: as §4
[18] = Drug uptake in tumor of female nude mouse harboring null mutation of CD1 antigen complex xenografted with FAP-negative human HT-29 cells at 5 to 7.4 MBq, iv measured at 60 mins by PET/CT analysis; assay type: ADME, organism-based, Neoplasm; details: in vivo, 1 h, dose 5-7.4 MBq
Method in brief: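 HT29 xenografts (10×10^6 cells, subcutaneous hind flank) were grown in female CD1 nude mice to about 200 mm3. After tail-vein injection of the tracer, dynamic PET over 60 min was followed by CT. Images were reconstructed with OSEM 3D and tumor uptake was expressed as %ID/mL from time-activity curves, n=4.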

[19] = Drug uptake in tumor of female nude mouse harboring null mutation of CD1 antigen complex xenografted with FAP-negative human HT-29 cells at 5 to 7.4 MBq, iv measured after 60 mins by autoradiography; assay type: ADME, organism-based, Neoplasm; details: in vivo, 1 h, dose 5-7.4 MBq
Method in brief: (§5)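 Right after imaging and γ-counting, tumors from HT29 or U-87MG xenografts were snap-frozen and embedded in OCT. Sections of 100 µm were exposed overnight to phosphor screens. Non-blocked tumors were compared with tumors from mice pre-injected with the FAP inhibitor.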

[20] = Drug uptake in tumor of female nude mouse harboring null mutation of CD1 antigen complex xenografted with human U-87 MG cells at 5 to 7.4 MBq, iv measured after 60 mins by autoradiography; assay type: ADME, organism-based, Neoplasm; details: in vivo, 1 h, dose 5-7.4 MBq; method in brief: as §5
[21] = Drug uptake in tumor of female nude mouse harboring null mutation of CD1 antigen complex xenografted with human U-87 MG cells with increased FAP positive tumor area at 5 to 7.4 MBq, iv measured after 60 mins by immunohistochemistry analysis; assay type: ADME, organism-based, Neoplasm; details: in vivo, 1 h, dose 5-7.4 MBq
[22] = Drug uptake in tumor of female nude mouse harboring null mutation of CD1 antigen complex xenografted with human HT-29 cells with decreased FAP positive tumor area at 5 to 7.4 MBq, iv measured after 60 mins by immunohistochemistry analysis; assay type: ADME, organism-based, Neoplasm; details: in vivo, 1 h, dose 5-7.4 MBq
[23] = Drug uptake in bone structures of female nude mouse harboring null mutation of CD1 antigen complex xenografted with human U-87 MG cells at 5 to 7.4 MBq, iv measured after 60 mins by gamma counter analysis; assay type: ADME, organism-based, Bone element; details: in vivo, 1 h, dose 5-7.4 MBq

Chain of Dipeptidyl peptidase 8 (Q6V1X1 whole entry): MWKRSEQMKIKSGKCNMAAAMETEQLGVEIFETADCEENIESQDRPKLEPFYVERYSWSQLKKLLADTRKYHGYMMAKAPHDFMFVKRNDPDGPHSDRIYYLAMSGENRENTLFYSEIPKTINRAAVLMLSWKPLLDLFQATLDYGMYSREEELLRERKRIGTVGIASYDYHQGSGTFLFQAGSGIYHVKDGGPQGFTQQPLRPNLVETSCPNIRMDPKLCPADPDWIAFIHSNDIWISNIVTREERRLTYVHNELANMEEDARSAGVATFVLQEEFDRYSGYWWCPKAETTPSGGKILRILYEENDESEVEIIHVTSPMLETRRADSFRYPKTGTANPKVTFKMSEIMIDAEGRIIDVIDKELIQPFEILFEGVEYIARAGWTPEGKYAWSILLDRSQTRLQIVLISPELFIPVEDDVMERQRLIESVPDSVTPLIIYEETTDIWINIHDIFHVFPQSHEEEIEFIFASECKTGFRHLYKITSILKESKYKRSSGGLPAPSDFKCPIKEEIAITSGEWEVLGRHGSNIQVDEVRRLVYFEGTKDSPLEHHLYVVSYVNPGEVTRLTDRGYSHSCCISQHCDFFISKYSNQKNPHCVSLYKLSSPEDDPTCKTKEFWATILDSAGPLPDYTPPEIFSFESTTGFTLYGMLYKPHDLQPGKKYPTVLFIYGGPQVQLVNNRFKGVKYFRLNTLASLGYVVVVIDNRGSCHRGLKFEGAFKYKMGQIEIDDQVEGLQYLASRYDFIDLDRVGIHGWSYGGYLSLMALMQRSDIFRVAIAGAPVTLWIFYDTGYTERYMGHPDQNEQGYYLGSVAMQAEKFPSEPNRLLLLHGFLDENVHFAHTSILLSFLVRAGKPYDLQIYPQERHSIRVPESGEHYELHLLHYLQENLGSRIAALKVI

pIC50 (Dipeptidyl peptidase 8): 5.33
SMILES: N#C[C@@H]1CC(F)(F)CN1C(=O)CNC(=O)c1ccnc2ccccc12

logD at 2 min [1]: 0.77
remaining at 1 h, 185 kBq [2]: > 70%
remaining at 1 h, 185 kBq [3]: > 70%
Stability [4]: Stable
Stability [5]: Stable
Stability [6]: Unstable
Drug uptake [7]: Active
Drug uptake [8]: Active
Drug uptake [9]: Active
Drug uptake [10]: Active
Drug uptake [11]: < 3 %ID/ml
Drug uptake [12]: Not Active
Drug uptake [13]: Active
Ratio [14]: 6.48
Ratio [15]: 5.01
Ratio [16]: 0.22
Ratio [17]: 1.64
Drug uptake [18]: 1.86 %ID/ml
Drug uptake [19]: Active
Drug uptake [20]: Active
Drug uptake [21]: Active
Drug uptake [22]: Not Active
Drug uptake [23]: Active
SMILES: COC(C[18F])COc1ccc2nccc(C(=O)NCC(=O)N3CC(F)(F)C[C@H]3C#N)c2c1 (some centres undefined)
